Measurements as given in publication PMC3986664 (Molecular Metabolism, 2014).
Where a SMILES comes first, the peptide text is derived from it. [ ]: non-standard residue; d: D form. Aib = CC(C)(N)C(=O)O

Columns and labels:
[1] = Measure of maximum solubility; assay type: physicochemical; conditions: pH 7.4, 10 mM Tris, 4 °C, 48 h, saturated solution, UV 280 nm, single point
Outline: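 Saturated peptide solutions made in 10 mM Tris base, pH adjusted to 7.4, held 48 h at 4 °C and at ambient temperature, then pH re-measured. Serially diluted until no visible precipitate and UV absorbance became linear.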

[2] = Long-term stability study, alkaline RP-HPLC; assay type: physicochemical

| SMILES | Apparent solubility relative to Asp28 [1] | Difference in stability at six months between Asp28 and IUB75 (Δ1) ([2]; Figure 8, trend-line of degradation slopes) [%] | Stability relative to Asp28 ([2]; same pH and ambient temperature, six month study) | Total degradation ([2]; six months, ambient temperature, 1 mg/ml, 20 mM Tris, 0.1% SDS, pH 8.6) |
| --- | --- | --- | --- | --- |
| CSCC[C@H](NC(=O)[C@H](CC(C)C)NC(=O)[C@H](Cc1c[nH]c2ccccc12)NC(=O)[C@H](CCC(N)=O)NC(=O)[C@@H](NC(=O)[C@H](Cc1ccccc1)NC(=O)[C@H](CC(=O)O)NC(=O)[C@H](CCC(N)=O)NC(=O)[C@H](C)NC(=O)[C@H](CCCNC(=N)N)NC(=O)[C@H](CCCNC(=N)N)NC(=O)[C@H](CO)NC(=O)[C@H](CC(=O)O)NC(=O)[C@H](CC(C)C)NC(=O)[C@H](Cc1ccc(O)cc1)NC(=O)[C@H](CCCCN)NC(=O)[C@H](CO)NC(=O)[C@H](Cc1ccc(O)cc1)NC(=O)[C@H](CC(=O)O)NC(=O)[C@H](CO)NC(=O)[C@@H](NC(=O)[C@H](Cc1ccccc1)NC(=O)[C@@H](NC(=O)CNC(=O)[C@H](CCC(N)=O)NC(=O)[C@H](CO)NC(=O)[C@@H](N)Cc1c[nH]cn1)[C@@H](C)O)[C@@H](C)O)C(C)C)C(=O)N[C@@H](CC(=O)O)C(=O)N[C@@H](CCC(=O)O)C(=O)O [Asp28,Glu29] | doubling in apparent peptide solubility | – | – | – |
| CSCC[C@H](NC(=O)[C@H](CC(C)C)NC(=O)[C@H](Cc1c[nH]c2ccccc12)NC(=O)[C@H](CCC(N)=O)NC(=O)[C@@H](NC(=O)[C@H](Cc1ccccc1)NC(=O)[C@H](CC(=O)O)NC(=O)[C@H](CCC(N)=O)NC(=O)[C@H](C)NC(=O)[C@H](CCCNC(=N)N)NC(=O)[C@H](CCCNC(=N)N)NC(=O)C(C)(C)NC(=O)[C@H](CC(=O)O)NC(=O)[C@H](CC(C)C)NC(=O)[C@H](Cc1ccc(O)cc1)NC(=O)[C@H](CCCCN)NC(=O)[C@H](CO)NC(=O)[C@H](Cc1ccc(O)cc1)NC(=O)[C@H](CC(=O)O)NC(=O)[C@H](CO)NC(=O)[C@@H](NC(=O)[C@H](Cc1ccccc1)NC(=O)[C@@H](NC(=O)CNC(=O)[C@H](CCC(N)=O)NC(=O)[C@H](CO)NC(=O)[C@@H](N)Cc1c[nH]cn1)[C@@H](C)O)[C@@H](C)O)C(C)C)C(=O)N[C@@H](CC(=O)O)C(=O)N[C@@H](CCC(=O)O)C(=O)O [IUB75] (H-HSQGTFTSDYSKYLD[Aib]RRAQDFVQWLMDE-OH) | – | 40 | approximately twice as stable | more than 20% |
